Source: ChEMBL document CHEMBL1124171, “Ergolines as selective 5-HT1 agonists” (J Med Chem, 1988)

Tests used:
Rattus norvegicus [1] = experiment: Effect on 5-hydroxyindoleacetic acid in rat whole brain, after sc administration (0 mg/kg dose) (experiment 2); assay type: functional, organism-based
How it was run: (§1)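 Drug was given sc in dilute HCl to male Wistar rats (~150 g), with decapitation 1 h later. Whole brains were frozen on dry ice and held at −15 °C. […] Results are mean ± SE, five rats/group, P < 0.05 versus vehicle control.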

Rattus norvegicus [2] = experiment: Effect on 5-hydroxyindoleacetic acid in rat whole brain, after sc administration (0.03 mg/kg dose) (experiment 1); assay type: functional, organism-based; how it was run: as §1
Rattus norvegicus [3] = experiment: Effect of Metergoline on the elevation of serum corticosterone, after sc administration (0.1 mg/kg) No pretreatment; assay type: functional, organism-based
How it was run: (§2)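 Male Wistar rats (~150 g) received metergoline (3 mg/kg, ip) or no pretreatment. Drug was given sc in dilute HCl 1 h later, and rats were decapitated 1 h after that. Serum corticosterone was determined spectrofluorometrically. Results are mean ± SE, five rats/group, P < 0.05 versus the corresponding control.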

Rattus norvegicus [4] = experiment: Effect on serum corticosterone in serum of rats after sc administration (0 mg/kg dose) (experiment 1); assay type: functional, organism-based
How it was run: (§3)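 Male Wistar rats (~150 g) housed at 24 °C with lights 7 a.m.–7 p.m. Compound in dilute HCl given sc 1 h before decapitation. Serum corticosterone measured spectrofluorometrically, μg/100 mL. Five rats per group, mean ± SE. Significance set at P < 0.05 versus the vehicle control.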

Rattus norvegicus [5] = experiment: Effect on 5-hydroxyindoleacetic acid in rat whole brain, after sc administration (0.1 mg/kg dose) (experiment 1); assay type: functional, organism-based; how it was run: as §1
Rattus norvegicus [6] = experiment: Effect of Metergoline on the elevation of serum corticosterone, after sc administration (1.0 mg/kg) Metergoline pretreament; assay type: functional, organism-based; how it was run: as §2
Rattus norvegicus [7] = experiment: Effect on homovanillic acid concentration in rat striatum, after 0.03 mg/kg sc administration; assay type: functional; settings: route subcutaneous
How it was run: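 Male Wistar rats (~150 g) were given drug or apomorphine HCl sc and decapitated 1 h later. Striatal DOPAC and HVA were quantified by LC with electrochemical detection. Results are mean ± SE, five rats/group, P < 0.05.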

[8] = target: Serotonin 2 (5-HT2) receptor (Rattus norvegicus, UniProt P30994+P08909+P14842); experiment: Binding affinity at 5-hydroxytryptamine 2 receptor from rat frontal cortex homogenates by [3H]-spiperone displacement.; assay type: tissue-based
Rattus norvegicus [9] = experiment: Effect of Metergoline on the elevation of serum corticosterone, after sc administration (0.3 mg/kg) Metergoline pretreament; assay type: functional, organism-based; how it was run: as §2
Rattus norvegicus [10] = experiment: Decreased accumulation of 5-hydroxytryptophan after decarboxylase inhibition in the hypothalamus of rat at a dose 0.3 mg/Kg, sc; assay type: functional, organism-based
How it was run: (§4)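 Male Wistar rats (~150 g) got drug sc in dilute HCl. NSD 1015 (100 mg/kg, ip) was given 30 min after drug and 30 min before decapitation. Hypothalamic 5-HTP was measured by LC with electrochemical detection. Results are mean ± SE, five rats per treated group and six controls; significance at P < 0.01.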

Rattus norvegicus [11] = experiment: Effect on concentrations of serotonin in rat brain hypothalamus after 0.3 mg/kg sc administration; assay type: functional, organism-based; set-up: dose 0.3 mg/kg
How it was run: (§5)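 Male Wistar rats (~150 g) were injected sc with drug in dilute HCl and decapitated 1 h later. Hypothalamus and striatum were dissected and frozen on dry ice. […] Results are mean ± SE, five rats/group, P < 0.05.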

Rattus norvegicus [12] = experiment: Effect on serotonin in rat whole brain, after sc administration (0 mg/kg dose) (experiment 1); assay type: functional, organism-based; how it was run: as §1
Rattus norvegicus [13] = experiment: Minimum effective dose required to suppressing (MED) 5HIAA concentration in rat when administered sc; assay type: functional; settings: read-out: MED
How it was run: (§6)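 Male Wistar rats (~150 g). Compound in dilute HCl given sc at graded doses 1 h before decapitation. Whole-brain 5-HIAA measured by LC with electrochemical detection; serum corticosterone measured spectrofluorometrically. Minimum effective dose is the lowest dose giving a significant difference from control (P < 0.05).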

Rattus norvegicus [14] = experiment: Effect on serotonin in rat whole brain, after sc administration (0 mg/kg dose) (experiment 2); assay type: functional, organism-based; how it was run: as §1
[15] = Ratio of affinity towards 5-HT1 to 5-HT2 receptor
How it was run: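 Frontal cortex from male Wistar rats (140–160 g), homogenate pellet in 0.05 M Tris with 10 μM pargyline and 4 mM Ca²⁺, 250–350 μg protein/sample. 5-HT1: 2 nM [³H]-5-HT, nonspecific with 10 μM 5-HT. […] Eleven concentrations, 0.1–10 000 nM, in duplicate. IC50 from curve fitting of specific binding.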

Rattus norvegicus [16] = experiment: Effect on serotonin in rat whole brain, after sc administration (0.03 mg/kg dose) (experiment 1); assay type: functional, organism-based; how it was run: as §1
Rattus norvegicus [17] = experiment: Effect on serotonin in rat whole brain, after sc administration (0.3 mg/kg dose) (experiment 1); assay type: functional, organism-based
Rattus norvegicus [18] = experiment: Effect of Metergoline on the elevation of serum corticosterone, after sc administration (1.0 mg/kg) No pretreatment; assay type: functional, organism-based; how it was run: as §2
Rattus norvegicus [19] = experiment: Effect on 5-hydroxyindoleacetic acid in rat whole brain, after sc administration (0.03 mg/kg dose) (experiment 2); assay type: functional, organism-based; how it was run: as §1
Rattus norvegicus [20] = experiment: Effect on 5-hydroxyindoleacetic acid in rat whole brain, after sc administration (0.01 mg/kg dose) (experiment 2); assay type: functional, organism-based; how it was run: as §1
Rattus norvegicus [21] = experiment: Effect on serotonin in rat whole brain, after sc administration (0.01 mg/kg dose) (experiment 2); assay type: functional, organism-based; how it was run: as §1
Rattus norvegicus [22] = experiment: Effect on serotonin in rat whole brain, after sc administration (0.03 mg/kg dose) (experiment 2); assay type: functional, organism-based
Rattus norvegicus [23] = experiment: Effect of Metergoline on the elevation of serum corticosterone, after sc administration (0.03 mg/kg) Metergoline pretreament; assay type: functional, organism-based; how it was run: as §2
Rattus norvegicus [24] = experiment: Effect on serotonin in rat whole brain, after sc administration (1 mg/kg dose) (experiment 1); assay type: functional, organism-based
Rattus norvegicus [25] = experiment: Effect of Metergoline on the elevation of serum corticosterone, after sc administration (0.03 mg/kg) No pretreatment; assay type: functional, organism-based; how it was run: as §2
Rattus norvegicus [26] = experiment: Effect on serum corticosterone in serum of rats after sc administration (0.03 mg/kg dose) (experiment 1); assay type: functional, organism-based; how it was run: as §3
Rattus norvegicus [27] = experiment: Effect of Metergoline on the elevation of serum corticosterone, after sc administration (0.3 mg/kg) No pretreatment; assay type: functional, organism-based; how it was run: as §2
Rattus norvegicus [28] = experiment: Effect on concentration of 5HIAA in rat brain hypothalamus after 0.3 mg/kg sc administration; assay type: functional, organism-based; set-up: dose 0.3 mg/kg; how it was run: as §5
Rattus norvegicus [29] = experiment: Decreased accumulation of 5-hydroxytryptophan after decarboxylase inhibition in the hypothalamus of rat at a dose 0.1mg/Kg, sc; assay type: functional, organism-based; how it was run: as §4
Rattus norvegicus [30] = experiment: Minimum effective dose required to increase (MED) corticosterone in rat serum, sc; assay type: functional; settings: read-out: MED; how it was run: as §6
Rattus norvegicus [31] = experiment: Decreased accumulation of 5-hydroxytryptophan after decarboxylase inhibition in the hypothalamus of rat at a dose 0mg/Kg, sc; assay type: functional, organism-based; how it was run: as §4
Rattus norvegicus [32] = experiment: Effect of Metergoline on the elevation of serum corticosterone, after sc administration (0 mg/kg) No pretreatment; assay type: functional, organism-based; how it was run: as §2
Rattus norvegicus [33] = experiment: Effect on serum corticosterone in serum of rats after sc administration (1 mg/kg dose) (experiment 1); assay type: functional, organism-based; how it was run: as §3

In the case of `C[C@@H]1C=C2c3cccc4c3[C@@H](CN4)C[C@H]2N(C)C1`, the Concentration (Rattus norvegicus [1]) is reported as 2.2 nM/g, the Concentration (Rattus norvegicus [2]) is reported as 1.52 nM/g and the Serum corticosterone (Rattus norvegicus [3]) is reported as 33.8 µg/mL. For the same compound, the Concentration (Rattus norvegicus [4]) was 4.3 nM/g, the Concentration (Rattus norvegicus [5]) was 1.45 nM/g and the Serum corticosterone (Rattus norvegicus [6]) was 61.2 µg/mL. The Homovanillic acid concentration (Rattus norvegicus [7]) was 2.89 nM/g, the IC50 [8] was 1665 nM and the Serum corticosterone (Rattus norvegicus [9]) was 50.2 µg/mL. For the same compound, the Concentration (Rattus norvegicus [10]) was 0.71 nM/g, the Concentration (Rattus norvegicus [11]) was 4.78 mg/kg and the Concentration (Rattus norvegicus [12]) was 2.32 nM/g. The minimal effective dose (Rattus norvegicus [13]) was 0.03 mg/kg, the Concentration (Rattus norvegicus [14]) was 2.66 nM/g and the Selectivity ratio [15] was 100. It also gave a Concentration (Rattus norvegicus [16]) of 2.8 nM/g, a Concentration (Rattus norvegicus [17]) of 2.95 nM/g and a Serum corticosterone (Rattus norvegicus [18]) of 70.8 µg/mL. The Concentration (Rattus norvegicus [19]) was 1.9 nM/g, the Concentration (Rattus norvegicus [20]) was 2.2 nM/g and the Concentration (Rattus norvegicus [21]) was 2.67 nM/g. It also gave a Concentration (Rattus norvegicus [22]) of 2.77 nM/g, a Serum corticosterone (Rattus norvegicus [23]) of 22.1 µg/mL and a Concentration (Rattus norvegicus [24]) of 3.02 nM/g. For the same compound, the Serum corticosterone (Rattus norvegicus [25]) was 6.5 µg/mL, the Concentration (Rattus norvegicus [26]) was 6.5 nM/g and the Serum corticosterone (Rattus norvegicus [27]) was 46.6 µg/mL. For the same compound, the Concentration (Rattus norvegicus [28]) was 2.18 mg/kg, the Concentration (Rattus norvegicus [29]) was 0.73 nM/g and the minimal effective dose (Rattus norvegicus [30]) was 0.1 mg/kg. It also gave a Concentration (Rattus norvegicus [31]) of 1.92 nM/g, a Serum corticosterone (Rattus norvegicus [32]) of 4.3 µg/mL and a Concentration (Rattus norvegicus [33]) of 70.8 nM/g.
